Screening results as filed in PubChem BioAssay.
Hits are enriched below; roughly 3.7% of the tested compounds scored in any of these assays.
KCNQ1 pot: human KCNQ1 channel potentiation or activation; CHO-K1 KCNQ1, thallium flux FluxOR fluorescence; active compounds read high; AID 2648; 310,000 compounds, 0.35% hits; P51787; B-score at 10 µM;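 active = fluorescence ratio B-score, a plate-corrected score, at least three library SD, with initial intensity B-score within 5 SD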
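Material: CHO-K1 cells stably expressing KCNQ1. Medium: assay buffer for compound exposure, DMSO matched across wells. Reagent: K+/Tl+ depolarizing stimulus. Compound dosing: single-concentration screen. Times: 37 °C overnight plating, 90-min dark dye load, 20-min compound pretreatment. Technique: FluxOR Tl+ flux fluorescence.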
hERG protect: shields human hERG channel from block by proarrhythmic agents. CHO-hERG, FluxOR thallium flux, dofetilide IC70 present. activation (rescue from dofetilide block), less the hit threshold, % at 10 µM. 310,000 compounds, 0.51% hits. AID 1511;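 active = activation above the mean of controls blocked by dofetilide plus 5 SD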;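 note: thallium influx through hERG after potassium depolarization seen as dye fluorescence rise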
KCNK9 inh: inhibitors of human KCNK9 two-pore domain potassium channel | Q9NPC2 | HEK293 KCNK9, FluxOR thallium flux fluorescence; active compounds read low | B-score at 10 µM | 310,000 compounds, 1.2% hits;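 active = ratio B-score over 3 SD below the library mean, with starting fluorescence within 5 SD of its mean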;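 note: negative B-score means less thallium flux so channel inhibition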
KCNQ1 inh: human KCNQ1 channel inhibition; CHO-K1 KCNQ1, FluxOR thallium flux fluorescence; active compounds read high; B-score at 10 µM; 310,000 compounds, 1.3% hits;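 active = compounds whose thallium flux B-score, printed positive for inhibition, exceeds three library SD while starting fluorescence stays within three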;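 note: channel opened by potassium depolarization with thallium stimulus after 20 min compound exposure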
KCNK3 block: human KCNK3 channel inhibition, primary screen. B-score at 10 µM. 340,000 compounds, 0.84% hits. CHO-KCNK3 thallium flux, FluxOR fluorescence; active compounds read low. O14649;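 active = B-score under library mean minus 4 SD, starting fluorescence ratio at most library mean plus 5 SD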;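 note: more negative B-score means stronger inhibition of thallium flux through KCNK3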
Target sequence (O14649 whole entry, looked up): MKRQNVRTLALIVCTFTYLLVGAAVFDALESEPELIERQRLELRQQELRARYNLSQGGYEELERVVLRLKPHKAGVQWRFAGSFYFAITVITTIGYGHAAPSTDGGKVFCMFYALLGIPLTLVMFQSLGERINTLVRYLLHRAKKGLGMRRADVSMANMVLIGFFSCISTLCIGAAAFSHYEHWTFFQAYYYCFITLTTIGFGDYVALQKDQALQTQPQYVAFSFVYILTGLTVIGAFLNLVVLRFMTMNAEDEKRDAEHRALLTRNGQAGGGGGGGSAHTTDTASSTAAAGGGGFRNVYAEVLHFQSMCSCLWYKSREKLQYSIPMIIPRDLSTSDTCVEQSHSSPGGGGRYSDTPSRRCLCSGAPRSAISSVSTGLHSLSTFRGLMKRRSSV
Kir21 inh: blocks the mouse Kir2.1 inward-rectifier potassium channel; 310,000 compounds, 0.85% hits; HEK293-Kir2.1, FluxOR thallium flux fluorescence; active compounds read low; P35561; B-score at 10 µM;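 active = fluorescence ratio B-score at or below minus 3 SD of library scores, with starting-brightness B-score within 2 SD, cut at about -4.2 in these data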;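 note: channel flux triggered by added potassium and thallium sulfate stimulus; B-score of peak minus minimum fluorescence over baseline after thallium stimulus; more negative B-score means stronger Kir2.1 block with less thallium influx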
KCNK9 block conf: confirmation of human KCNK9 potassium channel inhibitors. inhibition, % at 10 µM. 4,900 compounds, 43% hits. HEK293 KCNK9 cells, FluxOR thallium flux fluorescence. shares compounds with KCNK9 inh;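 active = thallium signal inhibited by more than 5 SD of the compound-free buffer control wells, on both duplicate plates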;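 note: 0% = assay buffer control wells without compound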
Kir2-1 spec: mouse Kir2.1 off-target activity of KCNK9 modulators. AID 492993. inhibition, % at 10 µM. 4,900 compounds, 4% hits. Kir2.1 cells, FluxOR thallium flux fluorescence. shares compounds with KCNK9 inh;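 active = thallium signal drop more than 5 SD beyond the mean of the no-compound control wells, seen in both duplicate plates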;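 note: signal is fluorescence rise after thallium addition divided by baseline fluorescence; plate controls were assay buffer only for no effect and full block by chlorpromazine control for full effect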
HEK293 Tl ctr: non-induced cell nonspecific activity of KCNK9 modulators; shares compounds with KCNK9 inh; inhibition, % at 10 µM; non-induced KCNK9-HEK293, FluxOR thallium flux; 4,900 compounds, 40% hits;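 active = thallium signal drop beyond 5 SD of the untreated control mean, on both duplicate plates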;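 note: plate controls were buffer only IC0 wells for no effect and SID17386958 at its maximal inhibitory level for full effect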
* hit, by the source's call; i = inactive; . = no result shown.

SMILES	KCNQ1 pot	hERG protect	KCNK9 inh	KCNQ1 inh	KCNK3 block	Kir21 inh	KCNK9 block conf	Kir2-1 spec	HEK293 Tl ctr
O=C(/C=C/c1cccs1)c1cc(Br)ccc1OC(=O)N1CCOCC1	i	-2.6	-9.75*	i	i	0.64	29.5%*	i	23.0%*
O=C(COCC(=O)Nc1cccc(C(F)(F)F)c1)Nc1cccc(C(F)(F)F)c1	i	-12.5	i	i	i	0.31	.	.	.
N#CC(C(=O)NCCc1ccccc1)c1nc2ccccc2nc1N1CCCCC1 (centres undefined)	i	-11.7	i	i	i	0.45	.	.	.
Cc1noc(C)c1CSc1nc2ccccc2c(=O)n1-c1ccc(Cl)cc1	i	-6.0	i	i	i	0.07	i	i	i
CCn1c(SCc2ccccc2Cl)nc2nc3c(cc2c1=O)CCCC3	i	-12.0	i	i	i	1.04	i	i	i
CCOC(=O)c1c(NC(=O)CN2C(=O)C(=O)N(CC(C)C)C2=O)sc(C)c1CC	i	-15.1	i	i	i	0	.	.	.
CN(C)CC/C=C1/c2cc(F)ccc2Sc2ccc(Cl)cc21	i	-7.3	i	i	i	-8.48*	i	i	i
C=CCn1c(SC(C)CC)nc(O)cc1=O (centres undefined)	i	-4.5	i	i	i	-0.02	.	.	.
c1ccc2c(c1)OCC(c1csc3ncnc(N4CCCCC4)c13)O2 (centres undefined)	i	-7.7	-13.2*	i	i	-0.16	44.5%*	i	32.5%*
COc1ccc(-c2nn(-c3ccccc3)cc2C(=O)O)cc1N	i	-7.8	i	i	i	-0.35	.	.	.
Cc1ccc(C(=O)N2CCCC(N3CCN(c4cccc(C(F)(F)F)c4)CC3)C2)s1 (centres undefined)	i	-13.1	i	i	i	1.03	i	i	i
Cc1ccsc1C(=O)C1CCCN(Cc2cc(F)ccc2-n2cccn2)C1 (centres undefined)	i	-10.6	i	i	i	-0.6	i	i	i
CCCCCCCCNC(=O)/C(C#N)=C/c1ccc2c(c1)OCCO2	i	0.9	i	i	i	-0.98	i	i	i
COc1ccccc1NS(=O)(=O)c1cccc(C(=O)N/N=C/c2ccc([N+](=O)[O-])o2)c1	.	.	.	.	i	.	.	.	.
O=C(N/N=C/c1cc([N+](=O)[O-])cc(Br)c1O)C12CC3CCC(CC(C3)C1)C2	25*	-22.0	i	i	i	0.82	i	i	i
CCCCCCOC(=O)CC1CC(C(C)=O)C1(C)C (centres undefined)	.	.	.	.	i	.	.	.	.
CC(C)Oc1ccc(S(=O)(=O)N2CCOCC2)cc1NC(=O)C1=COCCO1	i	-8.9	i	i	i	-0.67	.	.	.
CCN1C(=O)C(CC(=O)Nc2ccc(OC)cc2)N(CCc2ccccc2F)C1=S (centres undefined)	i	-10.8	i	i	i	0	.	.	.
COCCSc1ccccc1C(=O)Nc1ccc(Br)cc1	i	-7.9	-13*	i	i	0.88	44.5%*	i	25.0%*
N#C/C(=C/c1ccc(N2CCCCCC2)o1)c1cccc(F)c1	i	-26.0	-15.1*	9*	-13*	-1.57	74.0%*	i	71.0%*
Cc1ccc(-c2nc(C(=O)NCC3CCCO3)cc3c2[nH]c2ccccc23)cc1 (centres undefined)	i	-37.6	-16.7*	12*	i	-1.24	65.0%*	i	33.0%*
CCSc1nc(N2CCCCC2)c2c(c1C#N)CCCC2	i	-12.5	-12.5*	i	i	0.11	57.0%*	i	45.5%*
CC(C)(C)c1nnc(NC(=O)Cc2ccc(Br)cc2)s1	i	-3.0	i	i	i	-0.82	.	.	.
O=C(C1CC1)N1CCC(C(O)(c2ccccc2)c2ccccc2)CC1	i	-16.7	i	i	i	-0.06	.	.	.
Cn1nc(-c2ccccc2F)c2cc(C(=O)Nc3ccc4c(c3)OCCO4)sc21	i	-13.0	-11.8*	i	i	-0.55	49.0%*	i	i
SMILES	KCNQ1 pot	hERG protect	KCNK9 inh	KCNQ1 inh	KCNK3 block	Kir21 inh	KCNK9 block conf	Kir2-1 spec	HEK293 Tl ctr
Cc1cc(=O)n2nc(N3CCCC3C(=O)NCCCN3CCCCC3)sc2n1 (centres undefined)	i	-8.0	i	i	i	2.44	.	.	.
N#Cc1ccccc1-c1ccccc1C(=O)N1CCCCC1	i	-2.5	-19.2*	i	i	0.5	i	i	i
CS(=O)(=O)N(CC(=O)N1CCc2ccccc2C1)c1ccccc1F	i	-5.3	i	i	i	1.04	.	.	.
COc1ccc2c(c1)CCc1sc(NC(=O)c3ccco3)nc1-2	i	-14.4	-8.4*	i	i	0.37	26.5%*	i	i
Cc1nc(C#N)c(NCc2ccc3c(c2)OCO3)o1	i	-8.5	i	i	i	1.77	.	.	.
COc1ccc(/C=N/NC(=O)c2ccccc2)cc1CN1CCN(c2ccc(F)cc2)CC1	i	-6.3	i	i	i	-1.21	.	.	.
NC(=S)n1[nH]c(-c2ccc([N+](=O)[O-])cc2)c(N=Nc2cccc(Cl)c2)c1=O	8*	-9.9	i	i	i	-2.06	i	i	i
O=C(c1ccc2c(c1)OCO2)C1CCCN(Cc2ccc3cccc(F)c3n2)C1 (centres undefined)	i	-17.0	i	i	i	-1.93	i	i	i
O=C(O)c1ccccc1C(=O)Nc1ccc(Oc2cccc3ccccc23)cc1	i	2.5	i	i	i	2.08	.	.	.
CC1(C)C=Cc2c(c3c(c4c(=O)c(-c5ccc(O)cc5)coc24)OC(C)(C)CC3)O1	i	-6.8	-10.5*	i	i	-0.4	49.5%*	i	25.5%*
CC(=O)c1ccc(S(=O)(=O)Nc2cc3c(cc2C(C)=O)OCO3)cc1	i	-4.7	i	i	i	-1	.	.	.
CCOC(=O)N1CCN(CC(O)COc2ccccc2C(C)C)CC1 (centres undefined)	i	-5.9	i	i	i	0.17	.	.	.
CC(C)CCNC(=O)c1onc(CSc2ccc(Cl)cc2)c1C(=O)NCCC(C)C	i	-13.9	i	i	i	1.02	i	i	i
